Measured values published in ChEMBL document CHEMBL5344428, “Discovery, Crystallographic Studies, and Mechanistic Investigations of Novel Phenylalanine Derivatives Bearing a Quinazolin-4-one Scaffold as Potent HIV Capsid Modulators” (J Med Chem, 2023).

How the values were obtained:
[1] = target: Human immunodeficiency virus type 1 reverse transcriptase (Human immunodeficiency virus 1) (UniProt Q72547); details: dose 100.0 nM
[2] = test system: Human immunodeficiency virus 2; experiment: Antiviral activity against HIV2 ROD infected in human MT4 cells assessed as reduction in virus induced cytopathic effect measured after 5 days by MTT assay; format: functional, organism-based; details: Human immunodeficiency virus 2, ROD, MT4, 120 h
Summary of the method: (§1)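 MT-4 cells were infected with HIV-1 IIIB or HIV-2 ROD, and cell viability was read by MTT. […] Each value was run in at least triplicate and averaged from at least three independent experiments.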

[3] = target: Structural capsid protein (Human immunodeficiency virus 1) (UniProt Q76129); experiment: Binding affinity to HIV-1 NL4.3 hexameric capsid protein assessed as residence time by SPR analysis; details: filed as modulator
Sequence of Structural capsid protein (Human immunodeficiency virus 1) (Q76129 as listed by the source): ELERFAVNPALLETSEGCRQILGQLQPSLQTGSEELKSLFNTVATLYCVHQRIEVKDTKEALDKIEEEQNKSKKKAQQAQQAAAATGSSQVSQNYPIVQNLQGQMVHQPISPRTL
Summary of the method: (§2)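 SPR binding of compound to monomeric or disulfide-stabilised hexameric HIV-1 CA NL4.3 protein; koff, residence time and KD derived from isotherms, monomer/hexamer ratio = KD monomer/KD hexamer. Triplicate, SD.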

[4] = Metabolic stability in human liver microsomes assessed as parent compound remaining at 1 uM incubated for 60 mins in presence of NADPH by LC-MS/MS analysis; format: ADME, Microsome; details: 1 h
Summary of the method: (§3)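 Human liver microsomes were used at a final 0.5 mg protein/mL, incubated 60 min with an NADPH regenerating system. The no-cofactor arm replaced NADPH with buffer. T1/2 came from linear regression of the kinetic data. CLint(mic) = (0.693/T1/2)/mg microsomal protein per mL. CLint(liver) was scaled by mg microsomal protein/g liver and g liver/kg body weight.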

[5] = test system: Human immunodeficiency virus 1; experiment: Antiviral activity against HIV1 IIIB infected in human MT4 cells assessed as reduction in virus induced cytopathic effect measured after 5 days by MTT assay; format: functional, organism-based; details: Human immunodeficiency virus 1, IIIB, MT4, 120 h
Summary of the method: as §1

[6] = target: Structural capsid protein (Human immunodeficiency virus 1) (UniProt Q76129); experiment: Binding affinity to HIV-1 NL4.3 monomeric capsid protein assessed as residence time by SPR analysis; details: filed as modulator
Summary of the method: as §2

[7] = test system: Human immunodeficiency virus 2; experiment: Antiviral activity against HIV-2 ROD infected in human MT4 cells assessed as protection against virus induced cytopathic effect; format: functional, organism-based; details: Human immunodeficiency virus 2, ROD
Summary of the method: as §1

[8] = target: Structural capsid protein (Human immunodeficiency virus 1) (UniProt Q76129); experiment: Binding affinity to HIV-1 NL4.3 monomeric capsid protein assessed as Koff by SPR analysis; details: filed as modulator
Summary of the method: as §2

[9] = target: Structural capsid protein (Human immunodeficiency virus 1) (UniProt Q76129); experiment: Binding affinity to HIV-1 NL4.3 hexameric capsid protein assessed as Koff by SPR analysis; details: filed as modulator
Summary of the method: as §2

[10] = test system: Human immunodeficiency virus 1; experiment: Antiviral activity against HIV1 NL4.3 infected in human U87.CD4.CXCR4 cells assessed as inhibition of late stage replication by measuring infection at 1 uM incubated for 48 hrs by microplate luminometer based single-round infection assay (reference value: 100.0 +/- 18.40%); format: functional; design: scale not given: the % may be the effect or the level left
[11] = Metabolic stability in human liver microsomes assessed as parent compound remaining at 1 uM incubated for 60 mins in absence of NADPH by LC-MS/MS analysis; format: ADME, Microsome; details: 1 h
Summary of the method: as §3

[12] = Metabolic stability in human liver microsomes assessed as half-life at 1 uM incubated for 60 mins in presence of NADPH by LC-MS/MS analysis; format: ADME, Microsome
[13] = Metabolic stability in human liver assessed as intrinsic clearance at 1 uM incubated for 60 mins in presence of NADPH by LC-MS/MS analysis; format: ADME, tissue-based; details: read-out: CLH
Summary of the method: as §3

[14] = Metabolic stability in human liver microsomes assessed as intrinsic clearance at 1 uM incubated for 60 mins in presence of NADPH by LC-MS/MS analysis; format: ADME, Microsome
[15] = test system: Human immunodeficiency virus 1; experiment: Antiviral activity against HIV-1 IIIB infected in human MT4 cells assessed as protection against virus induced cytopathic effect; format: functional, organism-based; details: Human immunodeficiency virus 1, IIIB
Summary of the method: as §1

[16] = test system: Human immunodeficiency virus 1; experiment: Antiviral activity against HIV1 NL4.3 infected in human U87.CD4.CXCR4 cells assessed as inhibition of early stage replication by measuring infection at 1 uM incubated for 48 hrs by microplate luminometer based single-round infection assay (reference value: 100.0 +/- 30.99%); format: functional; design: scale not given: the % may be the effect or the level left
[17] = target: T1, Structural capsid protein (Human immunodeficiency virus 1, UniProt Q76129); experiment: Competitive binding affinity to HIV-1 NL4.3 hexameric capsid protein assessed as inhibition of CPSF6 binding to capsid protein by SPR analysis
T1 sequence (Q76129 whole entry): as the sequence (Q76129 as listed by the source) above

[18] = target: T1, Structural capsid protein; experiment: Binding affinity to HIV-1 NL4.3 monomeric capsid protein assessed as dissociation constant by SPR analysis
[19] = target: T1, Structural capsid protein; experiment: Binding affinity to HIV-1 NL4.3 hexameric capsid protein assessed as dissociation constant by SPR analysis
[20] = test system: Human immunodeficiency virus 1; experiment: Selectivity ratio of Kd for HIV-1 NL4.3 monomeric capsid protein to Kd for HIV-1 NL4.3 hexameric capsid protein
Summary of the method: as §2

[21] = Cytotoxicity against human MT4 cells assessed as reduction in cell viability incubated for 5 days by MTT assay; format: toxicity, cell-based; details: MT4 cells, time 5 day
Summary of the method: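 Uninfected MT-4 cells were exposed to compound, and viability was read by the MTT method. […] Each value was run in at least triplicate and averaged from at least three independent experiments.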

Question: With `Cc1cc(/C=C/C#N)cc(C)c1Nc1ccnc(Nc2ccc(C#N)cc2)n1` as the molecule, how does the inhibition [1] read?
Answer: 50%

Question: For `COc1ccc(N(C)C(=O)[C@H](Cc2ccccc2)NC(=O)CN2CCN(S(=O)(=O)c3ccc(N)cc3)CC2=O)cc1`, which EC50 [2] is on record?
Answer: 30 nM

Question: And the TIME [3]?
Answer: 0.000133 h

Question: What about the Stability [4] of the same molecule?
Answer: 0%

Question: And the EC50 [5]?
Answer: 280 nM

Question: And the TIME [6]?
Answer: 1.67e-05 h

Question: What about the EC50 [7] of the same molecule?
Answer: 30 nM

Question: And the K [8]?
Answer: 13.4 s⁻¹

Question: What about the K [9] of the same molecule?
Answer: 2.04 s⁻¹

Question: What about the Activity [10] of the same molecule?
Answer: 0.807%

Question: And the Stability [11]?
Answer: 113.3%

Question: What about the t1/2 ([12]; microsomes, 1 h, 1 µM) of the same molecule?
Answer: 240 s

Question: What about the CLint scaled at 1 µM [13] of the same molecule?
Answer: 309 mL/min/kg

Question: And the microsomal CLint at 1 µM ([14]; liver microsomes, read-out: CLH)?
Answer: 344 µL/min/mg

Question: What about the EC50 [15] of the same molecule?
Answer: 280 nM

Question: And the Activity [16]?
Answer: 0.092%

Question: With `COc1ccc(N(C)C(=O)[C@H](Cc2ccccc2)NC(=O)Cc2c(C)[nH]c3ccccc23)cc1` as the molecule, how does the EC50 [2] read?
Answer: 2220 nM

Question: What about the TIME [3] of the same molecule?
Answer: 0.00772 h

Question: What about the Stability [4] of the same molecule?
Answer: 0%

Question: What about the IC50 [17] of the same molecule?
Answer: 26.6 nM

Question: And the EC50 [5]?
Answer: 800 nM

Question: And the TIME [6]?
Answer: 0.000183 h

Question: What about the EC50 [7] of the same molecule?
Answer: 4160 nM

Question: And the K [8]?
Answer: 1.58 s⁻¹

Question: What about the K [9] of the same molecule?
Answer: 0.036 s⁻¹

Question: And the Kd [18]?
Answer: 969 nM

Question: What about the Activity [10] of the same molecule?
Answer: 4.185%

Question: What about the Stability [11] of the same molecule?
Answer: 106.1%

Question: And the Kd [19]?
Answer: 47 nM

Question: And the half-life at 1 µM ([12]; liver microsomes)?
Answer: 42 s

Question: And the CLH ([14]; microsomes, 1 h, 1 µM)?
Answer: 2114.6 µL/min/mg

Question: What about the EC50 [15] of the same molecule?
Answer: 750 nM

Question: And the Activity [16]?
Answer: 0.07%

Question: What about the Selectivity ratio [20] of the same molecule?
Answer: 20.6

Question: What about the CC50 at 120 h [21] of the same molecule?
Answer: > 32300 nM
